# pEC50, pKi: −log10 of the molar value.
# Target: D(3) dopamine receptor (Homo sapiens, UniProt P35462)
# Test: Displacement of [3H]spiperone from human dopamine D3 receptor transfected in CHO cells after 1 hr by scintillation counting analysis
# Type: cell-based
# Details: not given
# D(3) dopamine receptor, sequence (P35462 whole entry): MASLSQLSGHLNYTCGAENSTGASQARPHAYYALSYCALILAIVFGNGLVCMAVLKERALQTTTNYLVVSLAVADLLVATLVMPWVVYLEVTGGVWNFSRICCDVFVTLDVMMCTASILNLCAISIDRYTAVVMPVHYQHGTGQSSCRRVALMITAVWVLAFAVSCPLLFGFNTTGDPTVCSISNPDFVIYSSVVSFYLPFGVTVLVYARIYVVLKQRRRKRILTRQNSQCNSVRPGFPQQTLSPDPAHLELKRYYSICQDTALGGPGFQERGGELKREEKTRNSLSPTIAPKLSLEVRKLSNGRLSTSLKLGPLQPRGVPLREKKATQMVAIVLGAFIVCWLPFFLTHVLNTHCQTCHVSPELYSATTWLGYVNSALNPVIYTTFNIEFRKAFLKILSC
row,pKi,SMILES
1,8.80,CCCCn1cc(CCCOc2ccc(C(=O)NCCCCN(CCC)CCc3ccc(O)c4[nH]c(=O)ccc34)cc2OC)nn1
2,8.66,C#CC1=CC[C@H](N(CCC)CCCCNC(=O)c2ccc(OCCCc3cn(CCCC)nn3)c(OC)c2)CO1

# Target: T1, D(2) dopamine receptor (Homo sapiens, UniProt P14416)
# T1 sequence (P14416 whole entry): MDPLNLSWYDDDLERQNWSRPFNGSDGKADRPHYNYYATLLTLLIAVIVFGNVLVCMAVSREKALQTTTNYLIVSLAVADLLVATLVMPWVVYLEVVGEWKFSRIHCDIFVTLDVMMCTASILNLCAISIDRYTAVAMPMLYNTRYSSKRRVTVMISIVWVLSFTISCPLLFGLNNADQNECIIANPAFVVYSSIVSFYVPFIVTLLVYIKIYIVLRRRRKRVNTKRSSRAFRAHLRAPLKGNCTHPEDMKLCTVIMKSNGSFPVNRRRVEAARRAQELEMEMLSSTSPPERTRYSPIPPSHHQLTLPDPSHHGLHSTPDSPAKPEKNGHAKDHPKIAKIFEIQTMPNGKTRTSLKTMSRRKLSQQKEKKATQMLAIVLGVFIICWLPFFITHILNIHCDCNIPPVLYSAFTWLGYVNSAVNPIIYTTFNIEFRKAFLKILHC
# Test: Intrinsic activity at human dopamine D2S receptor expressed in HEK293 cells co-transfected with Galphai2 assessed as [35S]GTPgammaS binding after 30 mins by [35S]GTPgammaS incorporation assay
# Type: functional, cell-based
# Details: not given
row,pEC50,SMILES
1,5.77,CCCCn1cc(CCCOc2ccc(C(=O)NCCCCN(CCC)CCc3ccc(O)c4[nH]c(=O)ccc34)cc2OC)nn1
2,5.54,C#CC1=CC[C@H](N(CCC)CCCCNC(=O)c2ccc(OCCCc3cn(CCCC)nn3)c(OC)c2)CO1

# Target: not listed separately
# Test: Displacement of [3H]prazosin from poricne cerebral cortex alpha1 adrenergic receptor by scintillation counting analysis
# Type: tissue-based, Sus scrofa
# Details: not given
row,pKi,SMILES
1,5.74,C#CC1=CC[C@H](N(CCC)CCCCNC(=O)c2ccc(-c3ccccc3)cc2)CC1
2,6.21,C#CC1=CC[C@@H](N(CCC)CCCCNC(=O)c2ccc(-c3ccccc3)cc2)CC1
3,5.62,CCCCn1cc(CCCOc2ccc(C(=O)NCCCCN(CCC)CCc3ccc(O)c4[nH]c(=O)ccc34)cc2OC)nn1
4,6.07,C#CC1=CC[C@H](N(CCC)CCCCNC(=O)c2ccc(OCCCc3cn(CCCC)nn3)c(OC)c2)CO1

# Target: T1, D(2) dopamine receptor
# Test: Intrinsic activity at human dopamine D2S receptor expressed in HEK293 cells co-transfected with Galphai2 assessed as [35S]GTPgammaS binding after 30 mins by [35S]GTPgammaS incorporation assay relative to quinpirole
# Type: functional, cell-based
# Details: in the assay text read “after 75 mins” for “after 30 mins”
# Summary of the method: (§1)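 Membranes from HEK293 cells cotransfected with D2L or D2S and PTX-insensitive Gαi2; 30 μg/mL protein, 10 μM GDP and compounds preincubated 30 min at 37 °C, then 0.10 nM [35S]GTPγS added for 75 min at 37 °C; filtration.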
row,Emax [%],SMILES
1,100,C#CC1=CC[C@@H](N(CCC)CCCCNC(=O)c2ccc(-c3ccccc3)cc2)CC1
2,85,CCCCn1cc(CCCOc2ccc(C(=O)NCCCCN(CCC)CCc3ccc(O)c4[nH]c(=O)ccc34)cc2OC)nn1
3,89,C#CC1=CC[C@H](N(CCC)CCCCNC(=O)c2ccc(OCCCc3cn(CCCC)nn3)c(OC)c2)CO1

# Target: T1, D(2) dopamine receptor
# Test: Intrinsic activity at human dopamine D2L receptor expressed in HEK293 cells co-transfected with Galphai2 assessed as [35S]GTPgammaS binding after 30 mins by [35S]GTPgammaS incorporation assay relative to quinpirole
# Type: functional, cell-based
# Details: in the assay text read “after 75 mins” for “after 30 mins”
# Summary of the method: as §1
row,Emax [%],SMILES
1,73,C#CC1=CC[C@H](N(CCC)CCCCNC(=O)c2ccc(-c3ccccc3)cc2)CC1
2,84,CCCCn1cc(CCCOc2ccc(C(=O)NCCCCN(CCC)CCc3ccc(O)c4[nH]c(=O)ccc34)cc2OC)nn1
3,84,C#CC1=CC[C@H](N(CCC)CCCCNC(=O)c2ccc(OCCCc3cn(CCCC)nn3)c(OC)c2)CO1

# Target: T2, D(4) dopamine receptor (Homo sapiens, UniProt P21917)
# T2 sequence (P21917 whole entry): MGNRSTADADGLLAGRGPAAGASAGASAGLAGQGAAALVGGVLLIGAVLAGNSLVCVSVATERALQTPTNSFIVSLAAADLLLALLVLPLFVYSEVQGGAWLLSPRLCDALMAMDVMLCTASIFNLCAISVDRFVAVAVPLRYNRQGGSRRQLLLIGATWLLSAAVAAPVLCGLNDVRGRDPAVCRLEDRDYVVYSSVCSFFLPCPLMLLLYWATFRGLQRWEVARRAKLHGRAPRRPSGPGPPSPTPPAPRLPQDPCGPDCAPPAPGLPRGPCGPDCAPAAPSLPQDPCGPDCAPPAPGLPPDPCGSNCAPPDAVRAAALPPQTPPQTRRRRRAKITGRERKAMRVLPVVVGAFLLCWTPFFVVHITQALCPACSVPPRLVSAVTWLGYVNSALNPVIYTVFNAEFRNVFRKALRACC
# Test: Displacement of [3H]spiperone from human dopamine D4.4 receptor transfected in CHO cells after 1 hr by scintillation counting analysis
# Type: cell-based
# Details: not given
row,pKi,SMILES
1,7.22,C#CC1=CC[C@H](N(CCC)CCCCNC(=O)c2ccc(-c3ccccc3)cc2)CC1
2,7.52,C#CC1=CC[C@@H](N(CCC)CCCCNC(=O)c2ccc(-c3ccccc3)cc2)CC1
3,6.10,CCCCn1cc(CCCOc2ccc(C(=O)NCCCCN(CCC)CCc3ccc(O)c4[nH]c(=O)ccc34)cc2OC)nn1
4,6.74,C#CC1=CC[C@H](N(CCC)CCCCNC(=O)c2ccc(OCCCc3cn(CCCC)nn3)c(OC)c2)CO1

# Target: T1, D(2) dopamine receptor
# Test: Displacement of [3H]spiperone from human dopamine D2S receptor transfected in CHO cells after 1 hr by scintillation counting analysis
# Type: cell-based
# Details: not given
row,pKi,SMILES
1,7.28,CCCCn1cc(CCCOc2ccc(C(=O)NCCCCN(CCC)CCc3ccc(O)c4[nH]c(=O)ccc34)cc2OC)nn1
2,8.00,C#CC1=CC[C@H](N(CCC)CCCCNC(=O)c2ccc(OCCCc3cn(CCCC)nn3)c(OC)c2)CO1

# Target: D(1B) dopamine receptor (Homo sapiens, UniProt P21918)
# Sequence (P21918 whole entry): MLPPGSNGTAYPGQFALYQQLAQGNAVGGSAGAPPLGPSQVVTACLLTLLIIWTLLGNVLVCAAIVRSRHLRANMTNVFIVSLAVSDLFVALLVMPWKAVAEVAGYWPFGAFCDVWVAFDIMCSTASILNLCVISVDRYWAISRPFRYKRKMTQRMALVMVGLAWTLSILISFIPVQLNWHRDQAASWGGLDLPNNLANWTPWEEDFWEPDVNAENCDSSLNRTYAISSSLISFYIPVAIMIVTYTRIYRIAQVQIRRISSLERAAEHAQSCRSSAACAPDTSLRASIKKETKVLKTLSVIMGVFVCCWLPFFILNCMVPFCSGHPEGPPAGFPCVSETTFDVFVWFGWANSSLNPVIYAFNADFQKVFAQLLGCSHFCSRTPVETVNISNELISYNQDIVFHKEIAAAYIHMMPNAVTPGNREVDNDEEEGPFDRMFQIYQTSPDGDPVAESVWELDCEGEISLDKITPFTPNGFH
# Test: Displacement of [3H]SCH23390 from human dopamine D5 receptor transfected in HEK293 cells after 1 hr by scintillation counting analysis
# Type: cell-based
# Details: not given
row,pKi,SMILES
1,4.60,CCCCn1cc(CCCOc2ccc(C(=O)NCCCCN(CCC)CCc3ccc(O)c4[nH]c(=O)ccc34)cc2OC)nn1
2,4.32,C#CC1=CC[C@H](N(CCC)CCCCNC(=O)c2ccc(OCCCc3cn(CCCC)nn3)c(OC)c2)CO1

# Target: T1, D(2) dopamine receptor
# Test: Intrinsic activity at human dopamine D2L receptor expressed in HEK293 cells co-transfected with Galpha0i assessed as [35S]GTPgammaS binding after 30 mins by [35S]GTPgammaS incorporation assay
# Type: functional, cell-based
# Details: not given
row,pEC50,SMILES
1,5.42,CCCCn1cc(CCCOc2ccc(C(=O)NCCCCN(CCC)CCc3ccc(O)c4[nH]c(=O)ccc34)cc2OC)nn1
2,7.05,C#CC1=CC[C@H](N(CCC)CCCCNC(=O)c2ccc(OCCCc3cn(CCCC)nn3)c(OC)c2)CO1

# Target: T1, D(2) dopamine receptor
# Test: Intrinsic activity at human dopamine D2S receptor expressed in HEK293 cells co-transfected with Galpha0i assessed as [35S]GTPgammaS binding after 30 mins by [35S]GTPgammaS incorporation assay
# Type: functional, cell-based
# Details: not given
row,pEC50,SMILES
1,6.01,CCCCn1cc(CCCOc2ccc(C(=O)NCCCCN(CCC)CCc3ccc(O)c4[nH]c(=O)ccc34)cc2OC)nn1
2,6.39,C#CC1=CC[C@H](N(CCC)CCCCNC(=O)c2ccc(OCCCc3cn(CCCC)nn3)c(OC)c2)CO1

# Target: D(1A) dopamine receptor (Homo sapiens, UniProt P21728)
# Sequence (P21728 whole entry): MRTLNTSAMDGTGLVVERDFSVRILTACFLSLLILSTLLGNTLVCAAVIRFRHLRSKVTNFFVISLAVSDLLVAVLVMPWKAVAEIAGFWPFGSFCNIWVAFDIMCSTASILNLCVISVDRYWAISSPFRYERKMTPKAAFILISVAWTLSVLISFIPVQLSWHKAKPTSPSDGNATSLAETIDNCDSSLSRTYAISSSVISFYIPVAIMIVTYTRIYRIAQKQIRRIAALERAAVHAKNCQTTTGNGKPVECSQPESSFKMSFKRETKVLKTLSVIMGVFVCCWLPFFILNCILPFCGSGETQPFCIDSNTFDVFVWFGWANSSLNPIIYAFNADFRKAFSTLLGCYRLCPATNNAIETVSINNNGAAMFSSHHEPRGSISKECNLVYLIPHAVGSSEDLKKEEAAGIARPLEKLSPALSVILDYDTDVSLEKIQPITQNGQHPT
# Test: Displacement of [3H]SCH23390 from human dopamine D1 receptor transfected in HEK293 cells after 1 hr by scintillation counting analysis
# Type: cell-based
# Details: not given
row,pKi,SMILES
1,5.34,CCCCn1cc(CCCOc2ccc(C(=O)NCCCCN(CCC)CCc3ccc(O)c4[nH]c(=O)ccc34)cc2OC)nn1
2,5.41,C#CC1=CC[C@H](N(CCC)CCCCNC(=O)c2ccc(OCCCc3cn(CCCC)nn3)c(OC)c2)CO1

# Target: T1, D(2) dopamine receptor
# Test: Intrinsic activity at human dopamine D2S receptor expressed in HEK293 cells co-transfected with Galpha0i assessed as [35S]GTPgammaS binding after 30 mins by [35S]GTPgammaS incorporation assay relative to quinpirole
# Type: functional, cell-based
# Details: not given
# Summary of the method: (§2)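 HEK293 membranes cotransfected with D2L or D2S plus PTX-insensitive Gαo1; 30 μg/mL protein with compounds and 10 μM GDP preincubated 30 min, 37 °C; then 0.10 nM [35S]GTPγS for 30 min, 37 °C; GF/B filtration.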
row,Emax [%],SMILES
1,100,C#CC1=CC[C@H](N(CCC)CCCCNC(=O)c2ccc(-c3ccccc3)cc2)CC1
2,104,C#CC1=CC[C@@H](N(CCC)CCCCNC(=O)c2ccc(-c3ccccc3)cc2)CC1
3,87,CCCCn1cc(CCCOc2ccc(C(=O)NCCCCN(CCC)CCc3ccc(O)c4[nH]c(=O)ccc34)cc2OC)nn1
4,108,C#CC1=CC[C@H](N(CCC)CCCCNC(=O)c2ccc(OCCCc3cn(CCCC)nn3)c(OC)c2)CO1

# Target: D(1A) dopamine receptor (Sus scrofa) (UniProt P50130)
# Sequence (P50130 whole entry, looked up): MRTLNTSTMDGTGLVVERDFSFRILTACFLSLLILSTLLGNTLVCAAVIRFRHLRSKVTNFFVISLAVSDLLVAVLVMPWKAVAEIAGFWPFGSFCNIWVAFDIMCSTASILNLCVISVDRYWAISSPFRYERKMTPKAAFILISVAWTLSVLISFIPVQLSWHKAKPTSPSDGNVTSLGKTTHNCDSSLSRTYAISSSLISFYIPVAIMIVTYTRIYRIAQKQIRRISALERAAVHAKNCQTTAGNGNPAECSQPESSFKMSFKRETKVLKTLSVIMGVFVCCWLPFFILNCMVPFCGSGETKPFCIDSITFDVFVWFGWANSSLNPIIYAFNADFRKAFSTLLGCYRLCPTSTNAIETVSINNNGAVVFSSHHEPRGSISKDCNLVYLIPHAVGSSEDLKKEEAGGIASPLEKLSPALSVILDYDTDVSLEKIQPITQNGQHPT
# Test: Displacement of [3H]SCH23390 from porcine dopamine D1 receptor in striatal membranes after 1 hr by scintillation counting analysis
# Details: not given
row,pKi,SMILES
1,4.74,C#CC1=CC[C@H](N(CCC)CCCCNC(=O)c2ccc(-c3ccccc3)cc2)CC1
2,4.89,C#CC1=CC[C@@H](N(CCC)CCCCNC(=O)c2ccc(-c3ccccc3)cc2)CC1

# Target: not listed separately
# Test: Displacement of [3H]WAY100635 from poricne cerebral cortex 5-HT1A receptor by scintillation counting analysis
# Type: tissue-based, Sus scrofa
# Details: not given
row,pKi,SMILES
1,6.96,C#CC1=CC[C@H](N(CCC)CCCCNC(=O)c2ccc(-c3ccccc3)cc2)CC1
2,6.80,C#CC1=CC[C@@H](N(CCC)CCCCNC(=O)c2ccc(-c3ccccc3)cc2)CC1
3,5.55,CCCCn1cc(CCCOc2ccc(C(=O)NCCCCN(CCC)CCc3ccc(O)c4[nH]c(=O)ccc34)cc2OC)nn1
4,6.09,C#CC1=CC[C@H](N(CCC)CCCCNC(=O)c2ccc(OCCCc3cn(CCCC)nn3)c(OC)c2)CO1

# Target: T1, D(2) dopamine receptor
# Test: Intrinsic activity at human dopamine D2L receptor expressed in HEK293 cells co-transfected with Galphai2 assessed as [35S]GTPgammaS binding after 30 mins by [35S]GTPgammaS incorporation assay
# Type: functional, cell-based
# Details: not given
row,pEC50,SMILES
1,5.14,CCCCn1cc(CCCOc2ccc(C(=O)NCCCCN(CCC)CCc3ccc(O)c4[nH]c(=O)ccc34)cc2OC)nn1
2,5.72,C#CC1=CC[C@H](N(CCC)CCCCNC(=O)c2ccc(OCCCc3cn(CCCC)nn3)c(OC)c2)CO1

# Target: T1, D(2) dopamine receptor
# Test: Agonist activity at ARMS2-PK2-tagged human dopamine D2S receptor expressed in HEK293 cells co-expressing (EA)-tagged beta arrestin fusion protein assessed as recruitment of beta-arrestin-2 after 5 hrs by chemiluminescence assay relative to quinpirole
# Type: cell-based
# Details: not given
# Summary of the method: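 Transient transfection of D2S (ProLink-tagged) into HEK293 cells stably expressing EA-tagged β-arrestin-2; 5000 cells seeded, 24 h.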
row,Emax [%],SMILES
1,93,C#CC1=CC[C@H](N(CCC)CCCCNC(=O)c2ccc(-c3ccccc3)cc2)CC1
2,93,C#CC1=CC[C@@H](N(CCC)CCCCNC(=O)c2ccc(-c3ccccc3)cc2)CC1
3,86,CCCCn1cc(CCCOc2ccc(C(=O)NCCCCN(CCC)CCc3ccc(O)c4[nH]c(=O)ccc34)cc2OC)nn1
4,101,C#CC1=CC[C@H](N(CCC)CCCCNC(=O)c2ccc(OCCCc3cn(CCCC)nn3)c(OC)c2)CO1

# Target: T1, D(2) dopamine receptor
# Test: Displacement of [3H]spiperone from human dopamine D2L receptor transfected in CHO cells after 1 hr by scintillation counting analysis
# Type: cell-based
# Details: not given
row,pKi,SMILES
1,7.62,CCCCn1cc(CCCOc2ccc(C(=O)NCCCCN(CCC)CCc3ccc(O)c4[nH]c(=O)ccc34)cc2OC)nn1
2,8.31,C#CC1=CC[C@H](N(CCC)CCCCNC(=O)c2ccc(OCCCc3cn(CCCC)nn3)c(OC)c2)CO1

# Target: T1, D(2) dopamine receptor
# Test: Intrinsic activity at human dopamine D2L receptor expressed in HEK293 cells co-transfected with Galpha0i assessed as [35S]GTPgammaS binding after 30 mins by [35S]GTPgammaS incorporation assay relative to quinpirole
# Type: functional, cell-based
# Details: not given
# Summary of the method: as §2
row,Emax [%],SMILES
1,92,C#CC1=CC[C@@H](N(CCC)CCCCNC(=O)c2ccc(-c3ccccc3)cc2)CC1
2,82,CCCCn1cc(CCCOc2ccc(C(=O)NCCCCN(CCC)CCc3ccc(O)c4[nH]c(=O)ccc34)cc2OC)nn1
3,88,C#CC1=CC[C@H](N(CCC)CCCCNC(=O)c2ccc(OCCCc3cn(CCCC)nn3)c(OC)c2)CO1

# Target: T1, D(2) dopamine receptor
# Test: Agonist activity at ARMS2-PK2-tagged human dopamine D2S receptor expressed in HEK293 cells co-expressing (EA)-tagged beta arrestin fusion protein assessed as recruitment of beta-arrestin-2 after 5 hrs by chemiluminescence assay
# Type: cell-based
# Details: not given
row,pEC50,SMILES
1,6.85,CCCCn1cc(CCCOc2ccc(C(=O)NCCCCN(CCC)CCc3ccc(O)c4[nH]c(=O)ccc34)cc2OC)nn1
2,6.32,C#CC1=CC[C@H](N(CCC)CCCCNC(=O)c2ccc(OCCCc3cn(CCCC)nn3)c(OC)c2)CO1

# Target: 5-hydroxytryptamine receptor 2A (Homo sapiens, UniProt P28223)
# Sequence (P28223 whole entry): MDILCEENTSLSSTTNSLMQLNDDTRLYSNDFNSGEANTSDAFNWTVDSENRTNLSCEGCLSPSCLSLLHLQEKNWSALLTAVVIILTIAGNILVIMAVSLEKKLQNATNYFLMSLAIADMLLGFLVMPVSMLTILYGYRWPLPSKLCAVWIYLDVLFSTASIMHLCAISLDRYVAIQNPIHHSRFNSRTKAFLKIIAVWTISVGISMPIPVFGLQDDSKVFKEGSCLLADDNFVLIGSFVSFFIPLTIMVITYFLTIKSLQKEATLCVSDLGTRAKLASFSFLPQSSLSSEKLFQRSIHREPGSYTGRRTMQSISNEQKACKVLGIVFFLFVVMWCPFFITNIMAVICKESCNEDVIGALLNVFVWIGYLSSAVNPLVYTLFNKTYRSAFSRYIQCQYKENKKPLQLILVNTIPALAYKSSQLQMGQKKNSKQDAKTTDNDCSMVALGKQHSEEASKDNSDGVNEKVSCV
# Test: Displacement of [3H]ketanserin from human 5-HT2A receptor transfected in HEK293 cells by scintillation counting analysis
# Type: cell-based
# Details: not given
row,pKi,SMILES
1,4.55,C#CC1=CC[C@H](N(CCC)CCCCNC(=O)c2ccc(-c3ccccc3)cc2)CC1
2,5.05,C#CC1=CC[C@@H](N(CCC)CCCCNC(=O)c2ccc(-c3ccccc3)cc2)CC1
3,5.44,CCCCn1cc(CCCOc2ccc(C(=O)NCCCCN(CCC)CCc3ccc(O)c4[nH]c(=O)ccc34)cc2OC)nn1
4,4.85,C#CC1=CC[C@H](N(CCC)CCCCNC(=O)c2ccc(OCCCc3cn(CCCC)nn3)c(OC)c2)CO1

# From ChEMBL document CHEMBL3576771, “Molecular determinants of biased agonism at the dopamine D₂ receptor” (J Med Chem, 2015)
